pIC50, pKi: −log10 of the molar value.
Experiments:
[1] = tested on: THP-1; test: Antiinflammatory activity against human THP1 cells assessed as inhibition of LPS-induced TNFalpha release at 10 uM after 24 hrs; type: functional; settings: THP-1, 24 h
In short: (§1)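 Human THP-1 cells were grown in RPMI 1640 with 10% FBS, penicillin and streptomycin, then differentiated with PMA. Test agents in 0.5% DMSO were preincubated with cells for 30 min at 37 °C before E. coli 0127:B8 LPS was added. Cytokine release was measured by the manufacturer's (BD Biosciences) method and expressed as percent inhibition versus control; IC50 values came from nonlinear regression.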

[2] = molecular target: T1, Tyrosinase (Agaricus bisporus, UniProt O42713); test: Inhibition of mashroom tyrosinase
T1 sequence (O42713 whole entry): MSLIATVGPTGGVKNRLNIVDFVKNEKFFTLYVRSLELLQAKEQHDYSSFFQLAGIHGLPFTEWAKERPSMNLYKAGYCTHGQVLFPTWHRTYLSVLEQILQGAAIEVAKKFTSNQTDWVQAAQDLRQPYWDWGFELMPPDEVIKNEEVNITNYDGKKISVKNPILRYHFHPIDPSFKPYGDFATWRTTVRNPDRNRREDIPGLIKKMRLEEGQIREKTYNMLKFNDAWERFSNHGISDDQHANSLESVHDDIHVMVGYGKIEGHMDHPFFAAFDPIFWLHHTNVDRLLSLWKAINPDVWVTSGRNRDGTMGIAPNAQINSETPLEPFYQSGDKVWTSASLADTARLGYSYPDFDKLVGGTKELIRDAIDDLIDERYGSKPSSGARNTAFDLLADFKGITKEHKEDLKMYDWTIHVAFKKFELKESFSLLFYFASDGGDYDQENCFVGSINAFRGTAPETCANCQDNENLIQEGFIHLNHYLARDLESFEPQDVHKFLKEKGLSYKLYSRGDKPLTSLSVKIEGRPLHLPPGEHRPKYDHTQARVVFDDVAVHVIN
In short: (§2)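 Mushroom tyrosinase diphenolase activity (L-DOPA substrate) or monophenolase activity (L-tyrosine substrate) in 0.25 M phosphate buffer, pH 6.8, at 30 °C. Samples were first dissolved in DMSO. Dopachrome formation was followed spectrophotometrically at 475 nm.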

[3] = molecular target: T1, Tyrosinase; test: Inhibition of mashroom tyrosinase assessed as oxidation of L-DOPA; in short: as §2
[4] = tested on: HCT-116; test: Anticancer activity against human HCT116 cells at 10 uM after 24 hrs; type: functional
[5] = tested on: HL-60; test: Anticancer activity against human HL60 cells at 10 uM after 24 hrs; type: functional
[6] = tested on: PC-3; test: Anticancer activity against human PC3 cells at 10 uM after 24 hrs; type: functional
[7] = tested on: THP-1; test: Antiinflammatory activity against human THP1 cells assessed as inhibition of LPS-induced IL6 release at 10 uM after 24 hrs; type: functional; settings: THP-1, 24 h; in short: as §1
[8] = tested on: MCF7; test: Anticancer activity against human MCF7 cells at 10 uM after 24 hrs; type: functional
[9] = tested on: NCI-H460; test: Anticancer activity against human H460 cells at 10 uM after 24 hrs; type: functional
[10] = tested on: MCF7; test: Anticancer activity against human MCF7 cells at 0.5 uM after 24 hrs; type: functional
[11] = tested on: PC-3; test: Anticancer activity against human PC3 cells at 0.5 uM after 24 hrs; type: functional
[12] = tested on: HCT-116; test: Anticancer activity against human HCT116 cells at 0.5 uM after 24 hrs; type: functional
[13] = tested on: HL-60; test: Anticancer activity against human HL60 cells at 0.5 uM after 24 hrs; type: functional
[14] = tested on: NCI-H460; test: Anticancer activity against human H460 cells at 0.5 uM after 24 hrs; type: functional
[15] = Cytotoxicity against […] at 1 uM; type: cell-based
In short: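 Cytotoxicity was measured with the CCK-8 kit in PMA-differentiated THP-1 cells at the same time as the LPS-induced cytokine release assay. Test agents were given in 0.5% DMSO with a 30 min preincubation at 37 °C before LPS.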

[16] = tested on: THP-1; test: Antiinflammatory activity against human THP1 cells assessed as inhibition of LPS-induced TNFalpha release at 1 uM after 24 hrs; type: functional; design: scale not given: the % may be the effect or the level left; in short: as §1
[17] = tested on: THP-1; test: Antiinflammatory activity against human THP1 cells assessed as inhibition of LPS-induced IL6 release at 1 uM after 24 hrs; type: functional; design: scale not given: the % may be the effect or the level left; in short: as §1

| SMILES | inhibition at 10 µM [1] [%] | pIC50 [2] | pKi [2] | pIC50 [3] | pKi [3] | Activity [4] [%] | Activity [5] [%] | Activity [6] [%] | inhibition at 10 µM [7] [%] | Activity [8] [%] | Activity [9] [%] | Activity [10] [%] | Activity [11] [%] | Activity [12] [%] | Activity [13] [%] | Activity [14] [%] | Activity [15] [%] | Activity [16] [%] | Activity [17] [%] |
| --- | --- | --- | --- | --- | --- | --- | --- | --- | --- | --- | --- | --- | --- | --- | --- | --- | --- | --- | --- |
| COc1cc(OC)c(C2CCN(C)C2CO)c(O)c1-c1cc(-c2ccccc2Cl)[nH]n1 (centres undefined) | 24 | 4.64 | 4.97 | 4.53 | 4.93 | 73 | 67 | 69 | 47 | 63 | 69 | – | – | – | – | – | – | – | – |
| COc1cc(OC)c(C2CCN(C)C2CO)c(O)c1-c1cc(-c2ccccc2Br)[nH]n1 (centres undefined) | 19 | – | – | – | – | 61 | 62 | 51 | 39 | 55 | 53 | – | – | – | – | – | – | – | – |
| COc1cc(OC)c(C2CCN(C)C2CO)c(O)c1-c1cc(-c2ccc(Cl)cc2Cl)[nH]n1 (centres undefined) | 18 | – | – | – | – | 59 | 59 | 63 | 41 | 58 | 61 | – | – | – | – | – | – | – | – |
| COc1cc(OC)c(C2CCN(C)C2CO)c(O)c1-c1cc(-c2ccc([N+](=O)[O-])cc2Cl)[nH]n1 (centres undefined) | 21 | 4.75 | 5.01 | 4.67 | 4.84 | 67 | 63 | 65 | 42 | 61 | 65 | – | – | – | – | – | – | – | – |
| COc1cc(OC)c(C2CCN(C)C2CO)c(O)c1-c1cc(-c2ccccc2F)[nH]n1 (centres undefined) | 0 | – | – | – | – | 19 | 19 | 21 | 11 | 15 | 23 | – | – | – | – | – | – | – | – |
| COc1cc(OC)c(C2CCN(C)C2CO)c(O)c1-c1cc(-c2ccccc2C)[nH]n1 (centres undefined) | 0 | – | – | – | – | 16 | 14 | 17 | 13 | 11 | 18 | – | – | – | – | – | – | – | – |
| COc1ccccc1-c1cc(-c2c(OC)cc(OC)c(C3CCN(C)C3CO)c2O)n[nH]1 (centres undefined) | 0 | – | – | – | – | 21 | 17 | 29 | 10 | 13 | 15 | – | – | – | – | – | – | – | – |
| COc1ccc(-c2cc(-c3c(OC)cc(OC)c(C4CCN(C)C4CO)c3O)n[nH]2)c(OC)c1 (centres undefined) | 0 | 5.76 | 6.08 | 5.55 | 6.02 | 17 | 24 | 16 | 11 | 21 | 19 | – | – | – | – | – | – | – | – |
| COc1cc(OC)c(C2CCN(C)C2CO)c(O)c1-c1cc(-c2cccc(Cl)c2)[nH]n1 (centres undefined) | 11 | – | – | – | – | 63 | 61 | 67 | 35 | 59 | 55 | – | – | – | – | – | – | – | – |
| COc1cc(OC)c(C2CCN(C)C2CO)c(O)c1-c1cc(-c2cccc(Br)c2)[nH]n1 (centres undefined) | 13 | – | – | – | – | 59 | 52 | 58 | 43 | 65 | 61 | – | – | – | – | – | – | – | – |
| COc1cc(OC)c(C2CCN(C)C2CO)c(O)c1-c1cc(-c2ccc(C)cc2)[nH]n1 (centres undefined) | 0 | – | – | – | – | 19 | 21 | 11 | 10 | 17 | 13 | – | – | – | – | – | – | – | – |
| COc1cc(OC)c(C2CCN(C)C2CO)c(O)c1-c1cc(-c2ccc(F)cc2)[nH]n1 (centres undefined) | 11 | 4.81 | 4.95 | 4.71 | 4.90 | 21 | 26 | 15 | 28 | 19 | 16 | – | – | – | – | – | – | – | – |
| COc1ccc(-c2cc(-c3c(OC)cc(OC)c(C4CCN(C)C4CO)c3O)n[nH]2)cc1 (centres undefined) | 0 | – | – | – | – | 16 | 19 | 22 | 12 | 15 | 13 | – | – | – | – | – | – | – | – |
| COc1cc(OC)c(C2CCN(C)C2CO)c(O)c1-c1cc(-c2ccc(Cl)cc2)[nH]n1 (centres undefined) | 16 | – | – | – | – | 55 | 63 | 65 | 35 | 61 | 58 | – | – | – | – | – | – | – | – |
| COc1cc(OC)c(C2CCN(C)C2CO)c(O)c1-c1cc(-c2ccc(Br)cc2)[nH]n1 (centres undefined) | 17 | – | – | – | – | 49 | 57 | 59 | 31 | 63 | 61 | – | – | – | – | – | – | – | – |
| CN1CC[C@H](c2c(O)cc(O)c3c(=O)cc(-c4ccccc4Cl)oc23)[C@H](O)C1 [ALVOCIDIB] | – | – | – | – | – | – | – | – | – | – | – | 74 | 77 | 87 | 72 | 78 | – | – | – |
| C[C@@H]1C[C@H]2[C@@H]3CCC4=CC(=O)C=C[C@]4(C)[C@@]3(F)[C@@H](O)C[C@]2(C)[C@@]1(O)C(=O)CO [DEXAMETHASONE] | – | – | – | – | – | – | – | – | – | – | – | – | – | – | – | – | 0 | 71 | 85 |

Source: ChEMBL document CHEMBL1212864, “Synthesis of novel 3,5-diaryl pyrazole derivatives using combinatorial chemistry as inhibitors of tyrosinase as well as potent anticancer, anti-inflammatory agents” (Bioorg Med Chem, 2010)
